ChEMBL document CHEMBL1129963, “Sulfonimidamide analogs of oncolytic sulfonylureas” (J Med Chem, 1997)
In brackets after ≈: the same amount, converted by molar mass.

Experiments:
Mus musculus [1] = experiment: In vivo antitumor activity against subaxillary implanted 6C3HED lymphosarcoma implanted in C3H mice at a dose of 150 mg/kg administered perorally twice daily for a period of 8 days.; type: functional; details: Mus musculus, 6C3HED, po, 192 h
Method in brief: (§1)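 6C3HED lymphosarcoma was carried in C3H mice. Compound was dosed at the stated route and schedule for 8 days (daily, twice daily, or days 1, 3, 5, 7) and tumor growth inhibition was scored against controls. The table value is the lowest dose giving >80% inhibition, or the highest dose tested. Deaths per group were recorded.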

CCRF-CEM = experiment: In vitro cytotoxicity against CCRF-CEM cells; type: functional, cell-based; details: Homo sapiens
Method in brief: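 CCRF-CEM cells were grown in culture for 72 h with compound. The value is the concentration that inhibited growth to 50% of control growth.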

Mus musculus [2] = experiment: In vivo antitumor activity against subaxillary implanted 6C3HED lymphosarcoma implanted in C3H mice at a dose of 300 mg/kg administered perorally twice daily for a period of 8 days.; type: functional; details: 192 h, route oral; method in brief: as §1
Mus musculus [3] = experiment: In vivo antitumor activity against subaxillary implanted 6C3HED lymphosarcoma implanted in C3H mice at a dose of 300 mg/kg administered perorally daily for a period of 8 days.; type: functional; details: 192 h, route oral; method in brief: as §1
Mus musculus [4] = experiment: In vivo antitumor activity of compound against subaxillary implanted 6C3HED lymphosarcoma implanted in C3H mice at a dose of 50 mg/kg administered perorally twice daily for a period of 8 days.; type: functional; details: 192 h, route oral; method in brief: as §1
Mus musculus [5] = experiment: In vivo antitumor activity of compound against subaxillary implanted 6C3HED lymphosarcoma implanted in C3H mice at a dose of 300 mg/kg administered intraperitoneally daily for a period of 8 days.; type: functional; details: ip, 192 h, route intraperitoneal; method in brief: as §1
Mus musculus [6] = experiment: Metabolic breakdown to the o-sulfate of p-chloroaniline (2-amino-5-chlorophenyl sulfate) by giving 100 mg/kg oral doses of the compound; type: functional
Method in brief: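 Groups of two to four mice received single 100 mg/kg oral doses of each compound. Urine was pooled over 0-24 h, and the 2-amino-5-chlorophenyl sulfate excreted in 24 h per mouse was quantified as the marker of p-chloroaniline release.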

Mus musculus [7] = experiment: In vivo antitumor activity of compound against subaxillary implanted 6C3HED lymphosarcoma implanted in C3H mice at a dose of 75 mg/kg administered perorally twice daily for a period of 8 days.; type: functional; details: 192 h, route oral; method in brief: as §1
Mus musculus [8] = experiment: In vivo antitumor activity of compound against subaxillary implanted 6C3HED lymphosarcoma implanted in C3H mice at a dose of 19 mg/kg administered perorally on days 1, 3, 5, 7; type: functional; details: route oral; method in brief: as §1
Mus musculus [9] = experiment: In vivo antitumor activity of compound against subaxillary implanted 6C3HED lymphosarcoma implanted in C3H mice at a dose of 200 mg/kg administered perorally twice daily for a period of 8 days.; type: functional; details: 192 h, route oral; method in brief: as §1

| SMILES | IC50 (CCRF-CEM) [µg/mL] | inhibition in vivo at 300 mg/kg (Mus musculus [2]) [%] | other results |
| --- | --- | --- | --- |
| CCN[S+]([O-])(=NC(=O)Nc1ccc(Cl)cc1)c1ccc(C)cc1 (centres undefined) | 13.8 (≈ 39.2 µM) |  | inhibition in vivo at 150 mg/kg (Mus musculus [1]): 87% |
| C=CCN[S+]([O-])(=NC(=O)Nc1ccc(Cl)cc1)c1ccc(C)cc1 (centres undefined) | 10 (≈ 27.5 µM) | 45 |  |
| Cc1ccc(NC(=O)N=[S+](N)([O-])c2ccc(C)cc2)cc1 (centres undefined) | > 20 |  | inhibition in vivo at 300 mg/kg (Mus musculus [3]): 40% |
| Cc1ccc([S+]([O-])(=NC(=O)Nc2ccc(Cl)cc2)NCCCO)cc1 (centres undefined) | > 20 | 89 |  |
| N[S+]([O-])(=NC(=O)Nc1ccc(Cl)cc1)c1ccc(Br)cc1 (centres undefined) | 10.6 (≈ 27.3 µM) |  | inhibition in vivo at 150 mg/kg (Mus musculus [1]): 89% |
| CC(=O)OCc1ccc([S+](N)([O-])=NC(=O)Nc2ccc(Cl)cc2)cc1 (centres undefined) | > 20 |  | inhibition in vivo at 50 mg/kg (Mus musculus [4]): 87% |
| CCCCN(C(C)=O)[S+]([O-])(=NC(=O)Nc1ccc(Cl)cc1)c1ccc(C)cc1 (centres undefined) | 12.5 (≈ 29.6 µM) | 53 |  |
| Cc1ccc([S+](N)([O-])=NC(=O)Nc2ccc(Cl)c(Cl)c2)cc1 (centres undefined) | > 20 | 14 |  |
| CC(=O)N(C)[S+]([O-])(=NC(=O)Nc1ccc(Cl)cc1)c1ccc(C)cc1 (centres undefined) | 9.6 (≈ 25.3 µM) |  | inhibition in vivo at 150 mg/kg (Mus musculus [1]): 98% |
| CN[S+]([O-])(=NC(=O)Nc1ccc(Cl)cc1)c1ccc2c(c1)CCC2 (centres undefined) | 10.8 (≈ 29.7 µM) |  | inhibition in vivo at 150 mg/kg (Mus musculus [1]): 75% |
| CC(C)(C)c1ccc([S+](N)([O-])=NC(=O)Nc2ccc(Cl)cc2)cc1 (centres undefined) | 1.7 (≈ 4.65 µM) | 11 |  |
| Cc1ccc([S+]([O-])(=NC(=O)Nc2ccc(Cl)cc2)NCc2ccccc2)cc1 (centres undefined) | 8.7 (≈ 21 µM) | 87 |  |
| CCCC[S+]([O-])(=NC(=O)Nc1ccc(Cl)cc1)NC (centres undefined) | > 20 |  | inhibition in vivo at 300 mg/kg (Mus musculus [5]): 7% |
| CC(=O)N(C(=O)N=[S+]([O-])(c1ccc(C)cc1)N(C)C(C)=O)c1ccc(Cl)cc1 (centres undefined) | 5.6 (≈ 13.3 µM) |  | inhibition in vivo at 150 mg/kg (Mus musculus [1]): 83% |
| COc1ccc(NC(=O)N=[S+](N)([O-])c2ccc(C)cc2)cc1 (centres undefined) | > 20 | 0 |  |
| Cc1ccc(S(=O)(=O)NC(=O)Nc2ccc(Cl)cc2)cc1 [LY-181984] |  |  | Activity (Mus musculus [6]): 1.02 µM; inhibition in vivo at 150 mg/kg (Mus musculus [1]): 93% |
| Cc1ccc([S+]([O-])(=NC(=O)Nc2ccc(Cl)cc2)NC(C)C)cc1 (centres undefined) | 1.4 (≈ 3.83 µM) |  | inhibition in vivo at 75 mg/kg (Mus musculus [7]): 86% |
| Cc1cc([S+](N)([O-])=NC(=O)Nc2ccc(Cl)cc2)cc(C)c1C (centres undefined) | 12.7 (≈ 36.1 µM) |  | inhibition in vivo at 19 mg/kg (Mus musculus [8]): 95% |
| Cc1ccc([S+]([O-])(=NC(=O)Nc2ccc(Cl)cc2)NCCO)cc1 (centres undefined) | > 20 |  | inhibition in vivo at 300 mg/kg (Mus musculus [3]): 60% |
| N[S+]([O-])(=NC(=O)Nc1ccc(Cl)cc1)c1ccc(Cl)cc1 (centres undefined) | 12.3 (≈ 35.7 µM) |  | inhibition in vivo at 50 mg/kg (Mus musculus [4]): 80% |
| CN[S+]([O-])(=NC(=O)N(C)c1ccc(Cl)cc1)c1ccc(C)cc1 (centres undefined) | > 20 |  | inhibition in vivo at 150 mg/kg (Mus musculus [1]): 91% |
| Cc1ccc([S+](N)([O-])=NC(=O)Nc2ccc(F)cc2)cc1 (centres undefined) | > 20 | 0 |  |
| Cc1cc(C)cc([S+](N)([O-])=NC(=O)Nc2ccc(Cl)cc2)c1 (centres undefined) | 20 (≈ 59.2 µM) |  | inhibition in vivo at 200 mg/kg (Mus musculus [9]): 77% |
| Cc1ccc([S+]([O-])(=NC(=O)Nc2ccc(Cl)cc2)NCC(C)C)cc1 (centres undefined) | 0.7 (≈ 1.84 µM) |  | inhibition in vivo at 75 mg/kg (Mus musculus [7]): 85% |
| N[S+]([O-])(=NC(=O)Nc1ccc(Cl)cc1)c1ccccc1 (centres undefined) | > 20 | 0 |  |
| O=C(Nc1ccc(Cl)cc1)NS(=O)(=O)c1ccc2c(c1)CCC2 [SULOFENUR] |  |  | Activity (Mus musculus [6]): 0.37 µM; inhibition in vivo at 150 mg/kg (Mus musculus [1]): 91% |
| CC(=O)N[S+]([O-])(=NC(=O)Nc1ccc(Cl)cc1)c1ccc(C)cc1 (centres undefined) | > 20 | 84 |  |
